Hits are enriched below; roughly 2.5% of the tested compounds scored in any of these assays.
NS3 helicase inh – HCV NS3 helicase inhibition; AID 1800; NS3 helicase DNA unwinding, Cy5 molecular beacon fluorescence; 290,000 tested, 0.56% active; inhibition, % at 10.9 µM;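 active = inhibition above the mean of all tested compounds plus 3 SD, set per campaign, cut at about 35% in these data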;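 note: 0% = DMSO wells and 100% = thioflavine S control wells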
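Material: hepatitis C virus NS3 helicase domain fragment enzyme; measured by: Cy5 fluorescence, 0 and 60 min reads; control set: DMSO and thioflavine S; incubation: 60 min unwinding reaction at 25 °C after ATP addition; read-out basis: % inhibition from 60/0 min fluorescence ratio, DMSO 0%, thioflavine S 100%; repeats: singlicate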
DNMT1 block – DNMT1 (human) enzyme inhibition | P26358 | DNMT1 molecular beacon, Hinp1I cleavage, fluorescence | inhibition (reported as % activation of signal), % at 10 µM | 360,000 tested, 0.83% active; in the data active = inhibition above about 50%
Target sequence (P26358 504-1616 limits assumed): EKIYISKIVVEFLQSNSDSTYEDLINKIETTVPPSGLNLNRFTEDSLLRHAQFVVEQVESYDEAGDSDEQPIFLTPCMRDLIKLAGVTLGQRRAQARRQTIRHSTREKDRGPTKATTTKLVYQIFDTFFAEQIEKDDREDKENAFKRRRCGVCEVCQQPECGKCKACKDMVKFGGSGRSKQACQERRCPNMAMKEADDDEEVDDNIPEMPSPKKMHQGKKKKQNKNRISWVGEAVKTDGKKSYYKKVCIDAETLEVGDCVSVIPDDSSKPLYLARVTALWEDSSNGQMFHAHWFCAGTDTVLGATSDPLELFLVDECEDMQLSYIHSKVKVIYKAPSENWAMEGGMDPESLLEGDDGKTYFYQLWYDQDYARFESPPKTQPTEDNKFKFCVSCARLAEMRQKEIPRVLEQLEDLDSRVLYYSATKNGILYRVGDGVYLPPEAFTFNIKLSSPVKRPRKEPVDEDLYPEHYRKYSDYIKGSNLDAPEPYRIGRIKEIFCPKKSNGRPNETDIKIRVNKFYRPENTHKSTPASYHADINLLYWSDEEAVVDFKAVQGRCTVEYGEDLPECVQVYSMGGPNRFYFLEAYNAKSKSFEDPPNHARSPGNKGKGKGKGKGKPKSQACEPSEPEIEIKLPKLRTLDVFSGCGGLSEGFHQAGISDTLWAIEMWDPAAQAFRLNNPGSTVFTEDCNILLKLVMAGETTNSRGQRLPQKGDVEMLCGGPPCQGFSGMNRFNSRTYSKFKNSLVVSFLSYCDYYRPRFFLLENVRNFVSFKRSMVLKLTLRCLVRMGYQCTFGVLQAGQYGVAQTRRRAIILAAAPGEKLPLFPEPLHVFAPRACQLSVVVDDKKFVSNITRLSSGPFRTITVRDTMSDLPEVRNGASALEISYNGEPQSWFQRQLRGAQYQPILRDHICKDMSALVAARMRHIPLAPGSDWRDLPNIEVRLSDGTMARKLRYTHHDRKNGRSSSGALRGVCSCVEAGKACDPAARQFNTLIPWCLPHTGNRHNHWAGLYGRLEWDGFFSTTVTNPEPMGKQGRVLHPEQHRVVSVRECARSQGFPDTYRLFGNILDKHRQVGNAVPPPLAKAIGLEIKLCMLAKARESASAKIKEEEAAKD
DSG3 Ab inh – blocks pemphigus antibody binding to human desmoglein-3. P32926. DSG3-coupled beads, scFv-anti-DSG3-GFP binding, flow cytometry; hits give low values. binding (percent of control), % at 10 µM. 310,000 tested, 0.48% active;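 active = binding more than 3 SD below its plate's average and above zero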;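 note: hits lower antibody fragment binding to DSG3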
MBD2 DNA inh – inhibitors of human MBD2 binding to methylated oligonucleotide; inhibition, % at 4.4 µM; 370,000 tested, 0.31% active; TR-FRET; in the data active = inhibition above about 13%
SUMO1-SIM PPI – SUMO1-SIM interaction modulation | 360,000 tested, 0.33% active | inhibition, % at 20 µM | SUMO1 binding to a labelled peptide, TR-FRET, 1 h | P63165 | AID 602429; in the data active = inhibition above about 37%
UHRF1 MBD2 ctr – UHRF1 methyl-DNA binding inhibition. 370,000 tested, 0.75% active. inhibition, % at 4.4 µM. Q96T88. UHRF1 binding to methylated oligo, TR-FRET;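 note: UHRF1 SRA domain binding a hemimethylated CpG hairpin DNA probe; 0% = median of test compound wells and 100% = reference inhibitor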
UHRF1 ctr MBD2 – inhibits human UHRF1 binding to methylated oligonucleotide, MBD2 counter-screen; shares compounds with MBD2 DNA inh; inhibition, % at 4.4 µM; 1,000 tested, 25% active; TR-FRET;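 note: UHRF1 SRA domain binding a labeled hemimethylated CpG hairpin DNA; 0% = vehicle only and 100% = reference inhibitor with vehicle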
MBD2 confirm – MBD2-DBD methyl-DNA binding inhibition, TR-FRET confirmation | 1,000 tested, 26% active | shares compounds with MBD2 DNA inh | inhibition, % at 4.4 µM | AID 720531 | TR-FRET MBD2-DBD binding to methylated oligonucleotide; in the data active = inhibition above about 14%
* = called active by the depositor; ? = inconclusive; · = no result shown; ! = repeats disagree. Cut-off read from the data, not from the text of the source, unless noted: active = inhibition above about 21%; inactive = the rest.

SMILES | NS3 helicase inh | DNMT1 block | DSG3 Ab inh | MBD2 DNA inh | SUMO1-SIM PPI | UHRF1 MBD2 ctr | UHRF1 ctr MBD2 | MBD2 confirm
COC(=O)c1cc(S(=O)(=O)NCC2CCN(Cc3ccc(C)cc3)CC2)cn1C | 2 | 2 | 103 | 1 | -8 | 1 | · | ·
CCC(C(=O)NC1CCCC1)N(C(=O)Cn1nnc(-c2ccc(C)o2)n1)c1ccc(F)cc1 (stereo not drawn) | -2 | 9 | ? | 2 | 5 | 0 | · | ·
CC(=O)c1ccc(NC(=O)C2CCCN(S(=O)(=O)c3ccc(-n4cnnn4)cc3)C2)cc1 (stereo not drawn) | -5 | 0 | 94 | 0 | -2 | 0 | · | ·
CCCCCCc1cc2cc(-c3nnc(-c4cc(OC)c(OC)c(OC)c4)o3)c(=O)oc2cc1O | 7 | · | · | · | · | · | · | ·
CCn1nnnc1NCc1c(OC)ccc2ccccc12 | 4 | -1 | 103 | 0 | -6 | -1 | · | ·
Clc1ccc(-c2nn3c(-c4ccccc4)nnc3s2)cc1 | 1 | 4 | · | -3 | 1 | -3 | · | ·
CC(=O)c1ccccc1NC(=O)COC(=O)C1CCCN1S(=O)(=O)c1ccccc1F (stereo not drawn) | · | 1 | 101 | 15* | 2 | 1 | 8 | 3
CC1(C)CC(=O)C2=C(C1)OC(N)=C(C#N)[C@@H]2c1ccccc1[N+](=O)[O-] | 7 | 6 | 118 | 18* | -3 | -2 | 4 | 2
CN(C)C(CNC(=O)Nc1cccc(Cl)c1)c1cccnc1 (stereo not drawn) | -2 | -1 | 106 | 3 | 0 | 2 | · | ·
C[C@@H]1O[C@H](C2CCCCC2)Cc2[nH][nH]c(=O)c21 | · | · | · | -1 | 6 | 3 | · | ·
CC(=O)Nc1ccc(S(=O)(=O)NC(CC(=O)O)c2ccc(OC(C)C)cc2)cc1 (stereo not drawn) | -2 | 1 | 96 | 17* | 0 | 23* | 11 | 5
CC(C)n1c(C(F)(F)F)nc2cc(C(=O)N3CCC(O)CC3)ccc21 | -4 | -9 | 114 | 4 | -4 | 4 | · | ·
Cc1cc(NCCCCCCCNc2cc(C)nc3cc([N+](=O)[O-])ccc23)c2ccc([N+](=O)[O-])cc2n1 | · | 40 | 82 | 21* | 129* | 30* | 38* | 49*
COc1ccc(Br)cc1/C=N/NC(=O)c1ccc(COc2ccc3c(c2)CCC3)o1 | -8 | 11 | 114 | 2 | 3 | 2 | · | ·
Cc1ccc(NC(=O)CCc2c(C)nn(-c3ccc(N4CCOCC4)nn3)c2C)cc1F | 10 | 1 | 101 | 9 | 7 | 7 | · | ·
CS(=O)(=O)Cc1cc(N2CCCC2)nc(-c2ccccc2)n1 | -1 | 0 | 97 | 20* | -4 | -1 | 6 | 3
CCOC(=O)C1=C(COC(=O)c2cccnc2Cl)NC(=O)NC1C (stereo not drawn) | · | 6 | 103 | 19* | 3 | -2 | 2 | 3
O=C(C(Cc1ccccc1)n1cccc1)N1CCCCC1 (stereo not drawn) | -3 | 2 | 111 | -1 | 2 | 1 | · | ·
COc1cc(Cl)c(C)cc1NC(=O)CSc1sc2c(O)cc(=O)[nH]c2c1C#N | 6 | 44 | 107 | 17* | 23 | 33* | 17 | 6
Cc1ccc(S(=O)(=O)N2CCN(C(=S)NCCc3ccccc3)CC2)cc1 | -4 | -3 | 100 | 5 | 1 | 2 | · | ·
O=S(=O)(Nc1nc(-c2ccco2)c(-c2ccco2)s1)c1ccc(F)cc1F | · | 34 | 98 | 23* | 14 | 59* | 11 | 4
CCOc1cc(/C=N/n2cnnc2)ccc1OS(=O)(=O)c1ccc(C)cc1 | -4 | 0 | 86 | 14* | 3 | 5 | 7 | 2
CC1CCCCC1NC(=O)CSc1nncs1 (stereo not drawn) | 9 | 4 | 108 | 14* | 15 | 0 | 7 | 1
CC1(C(=O)O)C=CCN1C(=O)c1ccccc1 (stereo not drawn) | -1 | 3 | 86 | -4 | 6 | 5 | · | ·
O=C(COC(=O)CNC(=O)c1ccc(Cl)cc1Cl)NC(=O)NCc1ccccc1 | · | -1 | 126 | -5 | 1 | 4 | · | ·
SMILES | NS3 helicase inh | DNMT1 block | DSG3 Ab inh | MBD2 DNA inh | SUMO1-SIM PPI | UHRF1 MBD2 ctr | UHRF1 ctr MBD2 | MBD2 confirm
Cc1ccc(/C=c2/sc3nnc(-c4ccccc4Cl)n3c2=O)o1 | 19 | 22 | 99 | 0 | 19 | 6 | · | ·
CCn1c(C(=O)O)c(CC(=O)Nc2ccccc2F)c2ccccc21 | 13 | 0 | 100 | 0 | 0 | 1 | · | ·
Cc1ccc(C)c(S(=O)(=O)N2CCCOC2CNC(=O)C(=O)NCCc2ccco2)c1 (stereo not drawn) | 2 | -1 | 97 | 15* | -3 | 0 | 2 | 4
O=C(c1ccccc1F)c1cc2c(cc1[N+](=O)[O-])OCCO2 | 3 | -9 | 106 | 15* | -28 | 18 | 7 | 1
CC1(C)NC(=O)N(CC(O)COc2cccc(F)c2)C1=O (stereo not drawn) | -5 | 1 | 101 | 2 | 3 | 2 | · | ·
CN(Cc1ccc(Cl)cc1)C(=O)c1ccc(S(=O)(=O)NCc2ccco2)cc1 | · | -4 | 78 | 37* | -1 | 5 | 6 | 1
CC(=O)C1C(c2ccc(F)c(F)c2)NC(=O)NC1(O)C(F)(F)F (stereo not drawn) | 8 | 4 | · | 24* | 0 | 3 | 5 | 0
COC(=O)c1ccc(OS(=O)(=O)c2ccc(NC(C)=O)cc2)cc1 | 2 | -2 | 103 | -6 | 3 | 0 | · | ·
CC(C(=O)Nc1cccnc1)C1Sc2ccccc2NC1=O (stereo not drawn) | 3 | -4 | 81 | 78* | 1 | -1 | 3 | 0
CC(C)(Oc1ccc(F)cc1)C(=O)OCC(=O)c1ccc(S(C)(=O)=O)cc1 | · | -1 | 100 | 36* | -2 | -1 | 6 | 2
Cc1cc(C)cc(Cn2cc(CN3CC(N4CCCC4)CS3(=O)=O)nn2)c1 (stereo not drawn) | · | · | · | -4 | -1 | 6 | · | ·
COc1ccc(Cc2c(-c3ccco3)nc3c(C)cc(Br)cn23)c(C)c1 | · | -9 | · | 3 | -16 | -2 | · | ·
COc1cc2nc(NCCCN3CCN(C)CC3)n3nc(-c4ccccc4)nc3c2cc1OC | -26 | 22 | · | 48* | 6 | 49* | 41* | 42*

Compound activity from PubChem BioAssay.
